ChEMBL document CHEMBL3112398, “Qualification of LSP1-2111 as a Brain Penetrant Group III Metabotropic Glutamate Receptor Orthosteric Agonist” (ACS Med Chem Lett, 2014)

How the values were obtained:
Homo sapiens [1] = species on record: Homo sapiens; assay: Selectivity for mGlu4 receptor (unknown origin) over mGlu8 receptor (unknown origin)
Homo sapiens [2] = species on record: Homo sapiens; assay: Selectivity for mGlu4 receptor (unknown origin) over mGlu7 receptor (unknown origin)
Homo sapiens [3] = species on record: Homo sapiens; assay: Selectivity for mGlu4 receptor (unknown origin) over mGlu6 receptor (unknown origin)
Brain [4] = assay: Drug uptake in Sprague-Dawley rat brain at 10 mg/kg, sc after 6 hrs by quantitative microdialysis method; assay type: ADME, organism-based; design: dose 10 mg/kg, route subcutaneous; conditions: in vivo
Outline: (§1)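 Rats dosed SC at 10 mg/kg with drug in saline at pH 7.4; plasma, CSF and brain homogenate sampled over a 6 h time course (0.5–6 h), N = 4. Brain not perfused before homogenization. AUC0-6 computed from the concentration–time profiles.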

Brain [5] = assay: Drug uptake in Sprague-Dawley rat brain at 10 mg/kg, sc after 4 hrs by quantitative microdialysis method; assay type: ADME, organism-based; design: dose 10 mg/kg, route subcutaneous; conditions: in vivo; outline: as §1
[6] = AUC (infinity) in Sprague-Dawley rat at 1 mg/kg, iv; assay type: ADME, organism-based; design: time infinity, dose 1 mg/kg, route intravenous; conditions: plasma
Outline: (§2)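 Plasma concentrations were followed over time. Pharmacokinetic parameters were derived by noncompartmental analysis and reported as means of N = 2 animals.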

Brain [7] = assay: Drug uptake in Sprague-Dawley rat brain at 10 mg/kg, sc after 30 mins by quantitative microdialysis method; assay type: ADME, organism-based; design: dose 10 mg/kg, route subcutaneous; conditions: in vivo, 0.5 h; outline: as §1
[8] = Cmax in Sprague-Dawley rat at 10 mg/kg, po; assay type: ADME, organism-based; design: dose 10 mg/kg, route oral; conditions: in vivo
Outline: (§3)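 SD rats given IV (1 mg/kg) or oral (10 mg/kg) doses as a solution in saline buffered to pH 7.4, dose volume 5 mL/kg, N = 2. Plasma concentration–time profiles analysed by noncompartmental analysis; reported values are means.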

[9] = AUC (0 to 6 hrs) in Sprague-Dawley rat CSF at 10 mg/kg, sc by quantitative microdialysis method; assay type: ADME, organism-based; design: time < 6 hr, dose 10 mg/kg, route subcutaneous; outline: as §1
[10] = Drug uptake in Sprague-Dawley rat CSF at 10 mg/kg, sc after 6 hrs by quantitative microdialysis method; assay type: ADME, organism-based, Cerebrospinal fluid; design: dose 10 mg/kg, route subcutaneous; conditions: read-out: Drug uptake; outline: as §1
Brain [11] = assay: AUC (0 to 6 hrs) in Sprague-Dawley rat brain at 10 mg/kg, sc by quantitative microdialysis method; assay type: ADME, organism-based; design: time < 6 hr, dose 10 mg/kg, route subcutaneous; conditions: in vivo; outline: as §1
[12] = AUC (0 to 6 hrs) in Sprague-Dawley rat plasma at 10 mg/kg, sc by quantitative microdialysis method; assay type: ADME, organism-based; design: time < 6 hr, dose 10 mg/kg, route subcutaneous; outline: as §1
Plasma [13] = assay: Plasma concentration in Sprague-Dawley rat at 10 mg/kg, sc after 0.5 to 6 hrs by quantitative microdialysis method; assay type: ADME, organism-based; design: dose 10 mg/kg, route subcutaneous; conditions: in vivo; outline: as §1
[14] = Half life in Sprague-Dawley rat at 1 mg/kg, iv; assay type: ADME, organism-based; design: dose 1 mg/kg, route intravenous; conditions: in vivo; outline: as §3
[15] = Plasma clearance in Sprague-Dawley rat at 1 mg/kg, iv; assay type: ADME, organism-based; design: dose 1 mg/kg, route intravenous; outline: as §3
[16] = Half life in Sprague-Dawley rat plasma at 10 mg/kg, sc by quantitative microdialysis method; assay type: ADME, organism-based; design: dose 10 mg/kg, route subcutaneous; outline: as §1
[17] = Drug uptake in rat Sprague-Dawley ECF at 10 mg/kg, sc after 60 mins by quantitative microdialysis method; assay type: ADME, organism-based; design: dose 10 mg/kg, route subcutaneous; conditions: read-out: Drug uptake
Outline: (§4)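 Rat in vivo microdialysis with a MetaQuant probe at a low flow rate of 0.1 μL/min after SC doses of 10 or 30 mg/kg. Brain ECF dialysate and plasma concentrations followed over time. ECF values corrected for 96% in vivo probe recovery.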

[18] = Drug uptake in Sprague-Dawley rat ECF at 30 mg/kg, sc after 60 mins by quantitative microdialysis method; assay type: ADME, organism-based; design: dose 30 mg/kg, route subcutaneous; conditions: read-out: Drug uptake; outline: as §4
[19] = Plasma concentration in Sprague-Dawley rat at 30 mg/kg, sc after 60 mins by quantitative microdialysis method; assay type: ADME, organism-based; design: dose 30 mg/kg, route subcutaneous; outline: as §4
[20] = Plasma concentration in Sprague-Dawley rat at 10 mg/kg, sc after 60 mins by quantitative microdialysis method; assay type: ADME, organism-based; design: dose 10 mg/kg, route subcutaneous; outline: as §4
[21] = Volume of distribution at steady state in Sprague-Dawley rat at 1 mg/kg, iv; assay type: ADME, organism-based; design: dose 1 mg/kg, route intravenous; conditions: in vivo, read-out: Vdss; outline: as §3
[22] = Tmax in Sprague-Dawley rat at 10 mg/kg, po; assay type: ADME, organism-based; design: dose 10 mg/kg, route oral; conditions: in vivo; outline: as §3
[23] = AUC (infinity) in Sprague-Dawley rat at 10 mg/kg, po; assay type: ADME, organism-based; design: time infinity, dose 10 mg/kg, route oral; conditions: plasma; outline: as §2
Liver microsome [24] = assay: Intrinsic clearance in human liver microsomes; assay type: ADME
hERG (KCNH2) = hERG (KCNH2) (Homo sapiens, UniProt Q12809); assay: Inhibition of human ERG channel at 30 uM by ionworks assay
Liver microsome [25] = assay: Intrinsic clearance in rat liver microsomes; assay type: ADME
[26] = Fraction unbound in mouse brain homogenates; assay type: ADME, tissue-based; conditions: brain homogenate
[27] = Fraction unbound in rat brain homogenates; assay type: ADME, tissue-based; conditions: brain homogenate
[28] = Fraction unbound in rat plasma; assay type: ADME, cell-free
[29] = Fraction unbound in mouse plasma; assay type: ADME, cell-free
[30] = Fraction unbound in human plasma; assay type: ADME, cell-free
MDR1 [31] = assay: Apparent permeability from basolateral to apical side in MDCK cells expressing MDR1; assay type: ADME, cell-based, Canis lupus familiaris; conditions: dog
Outline: (§5)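 Bidirectional transport across MDCK/MDR1 monolayers, apparent permeability measured A→B and B→A. The B→A/A→B ratio is used as an indicator of P-gp substrate behaviour.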

MDR1 [32] = assay: Apparent permeability from apical to basolateral side in MDCK cells expressing MDR1; assay type: ADME, cell-based, Canis lupus familiaris; conditions: dog; outline: as §5
[33] = Oral bioavailability in Sprague-Dawley rat at 10 mg/kg; assay type: ADME, organism-based; conditions: in vivo; outline: as §3
[34] = Passive apparent permeability of the compound by PAMPA; assay type: ADME
[35] = Kinetic aqueous solubility of the compound; assay type: physicochemical; conditions: buffer; read-out: Kinetic_solubility
Outline: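 Kinetic aqueous solubility determined in an assay developed and optimized for lipophilic compounds; detection limit 800 μM.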

[36] = Thermodynamic solubility of the compound at pH 7.4; assay type: physicochemical; conditions: buffer, read-out: Therm_solubility
[37] = Lipophilicity, log D of the compound at pH 7.4; assay type: physicochemical; conditions: buffer
[38] = biological target: Metabotropic glutamate receptor 4 (Homo sapiens, UniProt Q14833); assay: Displacement of [3H]-L-AP4 from human mGlu4 receptor
HepG2 = assay: Cytotoxicity against human HepG2 cells by luminescence assay; assay type: cell-based
[39] = Ratio of AUC (0 to 6 hrs) from CSF to plasma in Sprague-Dawley rat at 10 mg/kg, sc by quantitative microdialysis method; assay type: ADME, organism-based; design: dose 10 mg/kg, route subcutaneous
Outline: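 Rats given 10 mg/kg SC, formulated in saline at pH 7.4 (N = 4). Plasma, CSF and brain were sampled over a 6 h time course starting at 0.5 h. Brain was homogenized without perfusion, so capillary blood was retained. Ratios were calculated from AUC0-6 of CSF or brain homogenate versus plasma.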

[40] = Ratio of AUC (0 to 6 hrs) from brain to plasma in Sprague-Dawley rat at 10 mg/kg, sc by quantitative microdialysis method; assay type: ADME, organism-based; design: dose 10 mg/kg, route subcutaneous; conditions: in vivo
Plasma [41] = assay: Maximum unbound concentration in Sprague-Dawley rat plasma at 10 mg/kg, sc after 0.5 hrs by quantitative microdialysis method; conditions: in vivo

Metabotropic glutamate receptor 4, sequence (Q14833 whole entry): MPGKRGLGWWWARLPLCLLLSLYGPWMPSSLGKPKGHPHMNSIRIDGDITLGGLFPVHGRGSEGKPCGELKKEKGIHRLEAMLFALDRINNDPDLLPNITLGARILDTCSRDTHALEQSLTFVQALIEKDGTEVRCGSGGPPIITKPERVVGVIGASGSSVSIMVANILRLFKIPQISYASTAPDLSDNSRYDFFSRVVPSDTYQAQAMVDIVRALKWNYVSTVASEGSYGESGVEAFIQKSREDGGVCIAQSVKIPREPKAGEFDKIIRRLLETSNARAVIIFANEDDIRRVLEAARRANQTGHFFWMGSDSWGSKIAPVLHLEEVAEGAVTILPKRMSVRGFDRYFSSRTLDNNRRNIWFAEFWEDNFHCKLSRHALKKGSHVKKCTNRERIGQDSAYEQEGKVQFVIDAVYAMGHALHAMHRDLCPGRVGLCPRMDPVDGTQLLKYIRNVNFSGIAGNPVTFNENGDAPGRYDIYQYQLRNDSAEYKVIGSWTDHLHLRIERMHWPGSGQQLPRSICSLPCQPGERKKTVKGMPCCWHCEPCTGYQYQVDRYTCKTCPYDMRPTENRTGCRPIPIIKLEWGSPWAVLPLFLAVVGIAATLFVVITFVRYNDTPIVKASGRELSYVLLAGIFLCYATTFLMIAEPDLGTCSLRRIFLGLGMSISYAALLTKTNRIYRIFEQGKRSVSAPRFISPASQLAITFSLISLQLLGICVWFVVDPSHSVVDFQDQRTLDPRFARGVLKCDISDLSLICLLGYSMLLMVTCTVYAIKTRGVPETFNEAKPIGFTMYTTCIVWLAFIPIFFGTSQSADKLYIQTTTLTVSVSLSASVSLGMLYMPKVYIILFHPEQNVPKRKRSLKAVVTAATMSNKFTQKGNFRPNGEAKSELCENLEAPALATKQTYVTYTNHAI
hERG (KCNH2), sequence (Q12809 whole entry): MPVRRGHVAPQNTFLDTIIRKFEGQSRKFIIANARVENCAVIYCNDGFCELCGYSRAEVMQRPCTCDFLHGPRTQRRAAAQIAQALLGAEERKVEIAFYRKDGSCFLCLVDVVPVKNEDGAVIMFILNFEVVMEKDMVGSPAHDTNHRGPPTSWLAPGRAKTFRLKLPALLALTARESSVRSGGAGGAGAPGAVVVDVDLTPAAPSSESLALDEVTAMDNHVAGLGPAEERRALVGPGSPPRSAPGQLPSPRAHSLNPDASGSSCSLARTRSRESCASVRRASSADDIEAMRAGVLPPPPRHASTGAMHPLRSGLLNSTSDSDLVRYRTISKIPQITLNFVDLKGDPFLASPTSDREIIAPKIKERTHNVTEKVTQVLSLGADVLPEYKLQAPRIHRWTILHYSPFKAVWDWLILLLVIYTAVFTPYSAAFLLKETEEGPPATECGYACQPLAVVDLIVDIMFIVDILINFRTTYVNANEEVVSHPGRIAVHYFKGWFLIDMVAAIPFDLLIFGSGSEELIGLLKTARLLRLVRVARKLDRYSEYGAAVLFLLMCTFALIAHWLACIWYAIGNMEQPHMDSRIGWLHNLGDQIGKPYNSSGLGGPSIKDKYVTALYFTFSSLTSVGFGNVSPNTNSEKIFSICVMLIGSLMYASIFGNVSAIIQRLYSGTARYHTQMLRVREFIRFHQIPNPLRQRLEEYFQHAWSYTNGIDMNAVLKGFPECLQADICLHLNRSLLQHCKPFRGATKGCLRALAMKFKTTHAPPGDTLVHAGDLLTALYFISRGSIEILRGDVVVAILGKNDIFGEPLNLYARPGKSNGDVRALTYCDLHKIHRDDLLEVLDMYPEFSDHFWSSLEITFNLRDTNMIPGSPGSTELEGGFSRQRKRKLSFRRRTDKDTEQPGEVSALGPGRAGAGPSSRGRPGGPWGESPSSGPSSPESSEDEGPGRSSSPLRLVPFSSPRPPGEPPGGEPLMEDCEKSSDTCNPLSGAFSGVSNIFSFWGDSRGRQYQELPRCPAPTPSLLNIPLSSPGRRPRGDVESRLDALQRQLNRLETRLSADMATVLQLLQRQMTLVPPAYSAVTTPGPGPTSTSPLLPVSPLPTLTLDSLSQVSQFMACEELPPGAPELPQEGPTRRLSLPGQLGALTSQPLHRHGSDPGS

SMILES: N[C@@H](CCP(=O)(O)C(O)c1ccc(OCC(=O)O)cc1)C(=O)O (stereo partly specified)
- Selectivity ratio (Homo sapiens [1]): 300
- Selectivity ratio (Homo sapiens [2]): 100
- Selectivity ratio (Homo sapiens [3]): 40

SMILES: COc1cc(C(O)P(=O)(O)CC[C@H](N)C(=O)O)cc([N+](=O)[O-])c1O (mixture of isomers)
- Drug uptake (Brain [4]): 0.4 µM
- Drug uptake (Brain [5]): 0.08 µM
- AUC(0-inf) [6]: 2800 ng·h/mL
- Drug uptake (Brain [7]): 1 µM
- Cmax [8]: 92 ng/mL
- AUC(0-t) at 6 h [9]: 3500 ng·h/mL
- concentration at 6 h [10]: 0.7 µM
- AUC (Brain [11]): 0.7 µg·h/g
- AUC(0-t) at 6 h [12]: 30000 ng·h/mL
- Cp (Plasma [13]): 150 ng/mL
- half-life [14]: 18 min
- clearance [15]: 6.2 mL/min/kg
- half-life [16]: 20 min
- concentration at 1 h [17]: 1.8 µM
- concentration at 1 h [18]: 9.8 µM
- concentration at 1 h [19]: 114 µM
- concentration at 1 h [20]: 31 µM
- Vd [21]: 0.1 L/kg
- Tmax [22]: 84 min
- AUC(0-inf) [23]: 200 ng·h/mL
- CLH (Liver microsome [24]): 0.1 L/min
- inhibition at 30 µM (hERG (KCNH2)): 14%
- CLH (Liver microsome [25]): 3.1 mL/min
- fraction unbound [26]: > 0.99
- fraction unbound [27]: > 0.99
- fraction unbound [28]: > 0.99
- fraction unbound [29]: > 0.99
- fraction unbound [30]: 0.73
- Papp B→A (MDR1 [31]): 0.5 ×10⁻⁶ cm/s
- Papp A→B (MDR1 [32]): 0.2 ×10⁻⁶ cm/s
- bioavailability [33]: 0.8%
- Papp [34]: < 0.1 ×10⁻⁶ cm/s
- solubility kinetic [35]: > 800 µM
- solubility thermodynamic [36]: > 1800 µg/mL
- logD [37]: -0.7
- IC50 [38]: 8.6 µM
- Activity (HepG2): Non-toxic
- Ratio AUC [39]: 12%
- Selectivity ratio (Homo sapiens [1]): 30
- Selectivity ratio (Homo sapiens [2]): 25
- Selectivity ratio (Homo sapiens [3]): 1
- Ratio AUC [40]: 2.4%
- Cp(f) (Plasma [41]): 55.2 µM
